Calls of active or inactive are those of the source. No cut-off for these calls is given here.

Chain of Delta-type opioid receptor (P41143 whole entry): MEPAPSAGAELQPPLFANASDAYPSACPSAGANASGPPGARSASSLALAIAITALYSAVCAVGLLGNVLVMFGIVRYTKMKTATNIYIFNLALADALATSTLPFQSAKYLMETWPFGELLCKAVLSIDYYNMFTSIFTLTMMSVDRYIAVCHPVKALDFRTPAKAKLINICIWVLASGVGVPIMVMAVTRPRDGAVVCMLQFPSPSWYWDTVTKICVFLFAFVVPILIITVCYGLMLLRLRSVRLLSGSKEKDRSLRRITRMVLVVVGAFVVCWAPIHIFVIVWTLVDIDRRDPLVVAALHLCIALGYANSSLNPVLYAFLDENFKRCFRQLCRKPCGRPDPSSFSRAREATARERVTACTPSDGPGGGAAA
Chain of Nociceptin receptor (P41146 whole entry): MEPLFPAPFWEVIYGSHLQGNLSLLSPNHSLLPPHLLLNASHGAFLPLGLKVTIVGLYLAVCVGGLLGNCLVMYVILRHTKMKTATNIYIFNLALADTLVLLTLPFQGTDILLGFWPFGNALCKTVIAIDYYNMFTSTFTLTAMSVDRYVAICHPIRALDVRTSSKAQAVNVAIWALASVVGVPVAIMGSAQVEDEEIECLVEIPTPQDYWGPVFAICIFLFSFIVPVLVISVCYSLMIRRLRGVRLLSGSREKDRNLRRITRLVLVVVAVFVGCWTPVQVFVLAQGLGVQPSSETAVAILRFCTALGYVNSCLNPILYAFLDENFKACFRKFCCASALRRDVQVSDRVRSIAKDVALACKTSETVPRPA
Chain of Mu-type opioid receptor (P35372 whole entry): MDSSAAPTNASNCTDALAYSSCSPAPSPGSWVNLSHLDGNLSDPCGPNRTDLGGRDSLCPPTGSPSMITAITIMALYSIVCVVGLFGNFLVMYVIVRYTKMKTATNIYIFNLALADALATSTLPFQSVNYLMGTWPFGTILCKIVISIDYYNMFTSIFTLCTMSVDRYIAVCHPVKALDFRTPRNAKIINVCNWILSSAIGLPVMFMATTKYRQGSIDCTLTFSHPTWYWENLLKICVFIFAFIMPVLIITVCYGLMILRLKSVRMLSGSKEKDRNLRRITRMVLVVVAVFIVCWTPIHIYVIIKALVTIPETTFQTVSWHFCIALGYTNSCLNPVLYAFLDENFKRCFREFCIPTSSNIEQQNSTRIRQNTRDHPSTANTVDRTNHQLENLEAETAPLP

Test system in the first series: not listed separately
Kind of series: Plasma clearance in Sprague-Dawley rat at 1 mg/kg, iv. The class given is ADME, organism-based. Also noted: dose 1 mg/kg, route intravenous.
Settings: not given
The essentials:
(§1)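 Male Sprague-Dawley rats (n = 3 per treatment), fasted 4–24 h, dosed iv bolus at 1 mg/kg or po at 3 or 10 mg/kg in 20% (w/w) Captisol in 25 mM phosphate buffer pH 2. Arterial blood sampled 0–16 or 24 h into EDTA, and plasma protein-precipitated with internal standard. LC-MS/MS quantitation against plasma standard curve (1–50 000 ng/mL). Noncompartmental analysis. F = dnAUCpo/dnAUCiv.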
By clearance is commonly meant the rate of elimination divided by the concentration. Low values mean a low capacity for elimination, high ones a high capacity for elimination. `Cc1nn(-c2ncccc2F)cc1CN1CCC2(CC1)OCC(F)(F)c1cc(Cl)sc12.O=C(O)C(O)C(O)C(=O)O`: the clearance is 1.19 L/h/kg.

For `Cc1nn(-c2c(F)cccc2F)cc1CN1CCC2(CC1)OCC(F)(F)c1cc(Cl)sc12.O=C(O)C(O)C(O)C(=O)O`, the clearance stood at 3.17 L/h/kg.

Turning to `Cc1nn(-c2ncccc2CO)cc1CN1CCC2(CC1)OCC(F)(F)c1cc(Cl)sc12.O=C(O)C(O)C(O)C(=O)O`, the clearance was 1.43 L/h/kg.

Consider `Cc1nn(-c2c(F)cccc2CO)cc1CN1CCC2(CC1)OCC(F)(F)c1cc(Cl)sc12.O=C(O)C(O)C(O)C(=O)O`, for which the clearance stood at 3.63 L/h/kg.

A further series has as its target Mu-type opioid receptor (Homo sapiens, UniProt P35372). Kind of series: Displacement of [3H]-diprenorphine from human mu opioid receptor after 120 mins by cell based assay.
Settings: not given
The essentials:
(§2)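 Radioligand binding with [3H]-diprenorphine on membranes from CHO cells overexpressing recombinant human kappa, mu or delta opioid receptor; Ki determined.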
Background: Displacement assays read how much labelled ligand stays bound in the presence of the test substance.
The Ki is a measure of affinity in units of concentration, obtained from inhibition or displacement. Take `Cc1nn(-c2ncccc2F)cc1CN1CCC2(CC1)OCC(F)(F)c1cc(Cl)sc12.O=C(O)C(O)C(O)C(=O)O`: the inhibition constant (Ki) was > 0.375 µM.

`Cc1nn(-c2c(F)cccc2F)cc1CN1CCC2(CC1)OCC(F)(F)c1cc(Cl)sc12.O=C(O)C(O)C(O)C(=O)O`: the Ki is > 0.375 µM.

For `Cc1nn(-c2ncccc2CO)cc1CN1CCC2(CC1)OCC(F)(F)c1cc(Cl)sc12.O=C(O)C(O)C(O)C(=O)O`, the Ki was > 0.375 µM.

`Cc1nn(-c2c(F)cccc2CO)cc1CN1CCC2(CC1)OCC(F)(F)c1cc(Cl)sc12.O=C(O)C(O)C(O)C(=O)O`: the Ki is > 0.375 µM.

Another series has as its target Delta-type opioid receptor (Homo sapiens, UniProt P41143). The series is described as follows: Displacement of [3H]-diprenorphine from human delta opioid receptor after 120 mins by cell based assay.
Settings: not given
The essentials:
as §2
As for `Cc1nn(-c2ncccc2F)cc1CN1CCC2(CC1)OCC(F)(F)c1cc(Cl)sc12.O=C(O)C(O)C(O)C(=O)O`, the Ki was > 0.375 µM.

With `Cc1nn(-c2c(F)cccc2F)cc1CN1CCC2(CC1)OCC(F)(F)c1cc(Cl)sc12.O=C(O)C(O)C(O)C(=O)O`, the Ki was > 0.375 µM.

For `Cc1nn(-c2ncccc2CO)cc1CN1CCC2(CC1)OCC(F)(F)c1cc(Cl)sc12.O=C(O)C(O)C(O)C(=O)O`, the Ki was > 0.375 µM.

Take `Cc1nn(-c2c(F)cccc2CO)cc1CN1CCC2(CC1)OCC(F)(F)c1cc(Cl)sc12.O=C(O)C(O)C(O)C(=O)O`: the Ki is > 0.375 µM.

Test system in the next series: not listed separately
Kind of series: Plasma elimination half life in Sprague-Dawley rat at 1 mg/kg, iv. The following applies: read-out: beta t1/2 (converted). It is filed as ADME, organism-based. Also noted: dose 1 mg/kg, route intravenous. The essentials: as §1
With `Cc1nn(-c2ncccc2F)cc1CN1CCC2(CC1)OCC(F)(F)c1cc(Cl)sc12.O=C(O)C(O)C(O)C(=O)O`, the half-life was 12.1 h.

With `Cc1nn(-c2c(F)cccc2F)cc1CN1CCC2(CC1)OCC(F)(F)c1cc(Cl)sc12.O=C(O)C(O)C(O)C(=O)O`, the half-life was 10.8 h.

For `Cc1nn(-c2ncccc2CO)cc1CN1CCC2(CC1)OCC(F)(F)c1cc(Cl)sc12.O=C(O)C(O)C(O)C(=O)O`, the half-life is 3.8 h.

In the case of `Cc1nn(-c2c(F)cccc2CO)cc1CN1CCC2(CC1)OCC(F)(F)c1cc(Cl)sc12.O=C(O)C(O)C(O)C(=O)O`, the half-life was 3.9 h.

A further series deals with Rattus norvegicus. Kind of series: Reversal of Ro64-6198-incued hypothermia in Sprague-Dawley rat at 0.1 to 0.3 mg/kg, po administered 60 mins before Ro64-6198 challenge measured after 120 mins. The class given is functional, organism-based.
Settings: not given
The procedure, abridged:
(§3)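 Male Sprague-Dawley rats, 225 g, housed 2 per cage, acclimated at least 90 min. Rectal temperature was taken, then oral gavage of vehicle or test compound (0.03, 0.1 or 0.3 mg/kg). A second temperature was taken at 60 min, then Ro64-6198 (6 mg/kg sc) or vehicle was given, and a third temperature 120 min later. Between-group ANOVA with Dunnett posthoc tests against vehicle and agonist controls.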
`Cc1nn(-c2ncccc2CO)cc1CN1CCC2(CC1)OCC(F)(F)c1cc(Cl)sc12.O=C(O)C(O)C(O)C(=O)O`: the result was Active.

Test system in a further series: not listed separately
The series is described as follows: Oral bioavailability in Sprague-Dawley rat at 10 mg/kg. It is filed as ADME, organism-based. The following applies: in vivo. The procedure, abridged: as §1
As usually defined, the bioavailability is the share of a dose that reaches the circulation, judged against a reference dose that is usually intravenous. Low readings indicate poor availability, high ones good availability. `Cc1nn(-c2ncccc2CO)cc1CN1CCC2(CC1)OCC(F)(F)c1cc(Cl)sc12.O=C(O)C(O)C(O)C(=O)O` gave a bioavailability of 57%.

As to `Cc1nn(-c2c(F)cccc2CO)cc1CN1CCC2(CC1)OCC(F)(F)c1cc(Cl)sc12.O=C(O)C(O)C(O)C(=O)O`, the bioavailability worked out at 51%.

The test system of another series is Rattus norvegicus. The series is described as follows: Reversal of Ro64-6198-incued hypothermia in po dosed Sprague-Dawley rat administered 60 mins before Ro64-6198 challenge measured after 120 mins. The class given is functional, organism-based.
Settings: not given
The essentials: as §3
As to `Cc1nn(-c2ncccc2CO)cc1CN1CCC2(CC1)OCC(F)(F)c1cc(Cl)sc12.O=C(O)C(O)C(O)C(=O)O`, the Activity entry is “Dose-dependent effect”.

Test system in a further series: not listed separately
The series is described as follows: Oral bioavailability in Sprague-Dawley rat at 3 mg/kg. The class given is ADME, organism-based. As to conditions: in vivo. The procedure, abridged: as §1
With `Cc1nn(-c2ncccc2F)cc1CN1CCC2(CC1)OCC(F)(F)c1cc(Cl)sc12.O=C(O)C(O)C(O)C(=O)O`, the bioavailability is 62%.

`Cc1nn(-c2c(F)cccc2F)cc1CN1CCC2(CC1)OCC(F)(F)c1cc(Cl)sc12.O=C(O)C(O)C(O)C(=O)O` returned a bioavailability of 49%.

A further series deals with Kappa-type opioid receptor (Homo sapiens, UniProt P41145). The series is described as follows: Displacement of [3H]-diprenorphine from human kappa opioid receptor after 120 mins by cell based assay.
Chain of Kappa-type opioid receptor (P41145 whole entry): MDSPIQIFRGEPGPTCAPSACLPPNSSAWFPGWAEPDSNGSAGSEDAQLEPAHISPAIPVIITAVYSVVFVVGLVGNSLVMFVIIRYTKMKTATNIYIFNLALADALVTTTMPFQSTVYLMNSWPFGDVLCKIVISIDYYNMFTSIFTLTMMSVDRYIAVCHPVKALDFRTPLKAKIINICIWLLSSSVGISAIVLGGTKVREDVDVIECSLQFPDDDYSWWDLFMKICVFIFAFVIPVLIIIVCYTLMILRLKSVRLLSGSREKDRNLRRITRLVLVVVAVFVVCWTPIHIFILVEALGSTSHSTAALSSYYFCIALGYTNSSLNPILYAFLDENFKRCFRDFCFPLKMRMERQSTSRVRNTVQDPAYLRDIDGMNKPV
Settings: not given
The procedure, abridged:
as §2
As to `Cc1nn(-c2ncccc2F)cc1CN1CCC2(CC1)OCC(F)(F)c1cc(Cl)sc12.O=C(O)C(O)C(O)C(=O)O`, the Ki is > 0.375 µM.

Turning to `Cc1nn(-c2c(F)cccc2F)cc1CN1CCC2(CC1)OCC(F)(F)c1cc(Cl)sc12.O=C(O)C(O)C(O)C(=O)O`, the Ki is > 0.375 µM.

As for `Cc1nn(-c2ncccc2CO)cc1CN1CCC2(CC1)OCC(F)(F)c1cc(Cl)sc12.O=C(O)C(O)C(O)C(=O)O`, the Ki is > 0.375 µM.

As to `Cc1nn(-c2c(F)cccc2CO)cc1CN1CCC2(CC1)OCC(F)(F)c1cc(Cl)sc12.O=C(O)C(O)C(O)C(=O)O`, the Ki is > 0.375 µM.

Test system in a further series: not listed separately
Kind of series: Volume of distribution in Sprague-Dawley rat at 1 mg/kg, iv. The class given is ADME, organism-based. Also noted: dose 1 mg/kg, route intravenous. As to conditions: in vivo. The essentials: as §1
As a reminder, the Vd is the apparent volume that relates the amount in the body to the concentration in plasma or blood. A higher Vd goes with extensive tissue distribution. Turning to `Cc1nn(-c2ncccc2F)cc1CN1CCC2(CC1)OCC(F)(F)c1cc(Cl)sc12.O=C(O)C(O)C(O)C(=O)O`, the distribution volume (Vd) was determined as 13.6 L/kg.

Consider `Cc1nn(-c2c(F)cccc2F)cc1CN1CCC2(CC1)OCC(F)(F)c1cc(Cl)sc12.O=C(O)C(O)C(O)C(=O)O`, for which the Vd turned out to be 28.2 L/kg.

On to `Cc1nn(-c2ncccc2CO)cc1CN1CCC2(CC1)OCC(F)(F)c1cc(Cl)sc12.O=C(O)C(O)C(O)C(=O)O`, for which the Vd was found to be 5.3 L/kg.

Compound `Cc1nn(-c2c(F)cccc2CO)cc1CN1CCC2(CC1)OCC(F)(F)c1cc(Cl)sc12.O=C(O)C(O)C(O)C(=O)O` registered a volume of distribution (Vd) of 12.7 L/kg.

Another series concerns the target Nociceptin receptor (Homo sapiens, UniProt P41146). The series is described as follows: Displacement of [3H]-nociceptin from human recombinant NOP receptor expressed in CHO cells after 60 mins by scintillation counting. The class given is cell-based.
Settings: not given
Regarding `Cc1nn(-c2ncccc2F)cc1CN1CCC2(CC1)OCC(F)(F)c1cc(Cl)sc12.O=C(O)C(O)C(O)C(=O)O`, the inhibition constant Ki is 0.000176 µM.

For `Cc1nn(-c2c(F)cccc2F)cc1CN1CCC2(CC1)OCC(F)(F)c1cc(Cl)sc12.O=C(O)C(O)C(O)C(=O)O`, the inhibition constant (Ki) was 0.000172 µM.

In the case of `Cc1nn(-c2ncccc2CO)cc1CN1CCC2(CC1)OCC(F)(F)c1cc(Cl)sc12.O=C(O)C(O)C(O)C(=O)O`, the inhibition constant Ki came to 0.000105 µM.

In the case of `Cc1nn(-c2c(F)cccc2CO)cc1CN1CCC2(CC1)OCC(F)(F)c1cc(Cl)sc12.O=C(O)C(O)C(O)C(=O)O`, the Ki came out at 0.000114 µM.

A further series relates to Rattus norvegicus. The series is described as follows: Ex vivo receptor occupancy of NOP receptor in Sprague-Dawley rat brain at 10 mg/kg, po after 24 hrs by LC-MS/MS analysis. The class given is functional.
Settings: not given
The procedure, abridged: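 Male Sprague-Dawley rats, 220–300 g, 12 h light:dark cycle, free chow and water. A single oral 10 mg/kg dose or oral vehicle was given. 24 h later, nonlabeled tracer was given as an iv tail-vein bolus at 3 μg/kg. Brain was taken 40 min after tracer (hypothalamus, striatum), homogenized in ACN with 0.1% formic acid, centrifuged, diluted with water and read by LC-MS/MS.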
The compound `Cc1nn(-c2ncccc2F)cc1CN1CCC2(CC1)OCC(F)(F)c1cc(Cl)sc12.O=C(O)C(O)C(O)C(=O)O` showed an Occ of 55%.

For the compound `Cc1nn(-c2c(F)cccc2F)cc1CN1CCC2(CC1)OCC(F)(F)c1cc(Cl)sc12.O=C(O)C(O)C(O)C(=O)O`, the Occ turned out to be 49%.

On to `Cc1nn(-c2ncccc2CO)cc1CN1CCC2(CC1)OCC(F)(F)c1cc(Cl)sc12.O=C(O)C(O)C(O)C(=O)O`, for which the Occ is 62%.

`Cc1nn(-c2c(F)cccc2CO)cc1CN1CCC2(CC1)OCC(F)(F)c1cc(Cl)sc12.O=C(O)C(O)C(O)C(=O)O` returned an Occ of 87%.

The next series concerns Rattus norvegicus. The series is described as follows: Toxicity in Sprague-Dawley rat assessed as basal body temperature at 0.03 to 0.3 mg/kg, po after 60 mins. As to conditions: in vivo, 1 h.
For `Cc1nn(-c2ncccc2CO)cc1CN1CCC2(CC1)OCC(F)(F)c1cc(Cl)sc12.O=C(O)C(O)C(O)C(=O)O`, the Activity result is “Non-toxic”.

Test system in another series: not listed separately
Kind of series: AUC (0 to infinity) in Sprague-Dawley rat at 3 mg/kg, po. It is filed as ADME, organism-based. As to conditions: plasma. Also noted: time infinity, dose 3 mg/kg, route oral. The procedure, abridged:
as §1
Broadly, the AUC(0-inf) is total exposure, with the tail of the curve extrapolated. Read a high AUC(0-inf) as more exposure. With `Cc1nn(-c2ncccc2F)cc1CN1CCC2(CC1)OCC(F)(F)c1cc(Cl)sc12.O=C(O)C(O)C(O)C(=O)O`, the AUC(0-inf) is 1.81 µg·h/mL.

Compound `Cc1nn(-c2c(F)cccc2F)cc1CN1CCC2(CC1)OCC(F)(F)c1cc(Cl)sc12.O=C(O)C(O)C(O)C(=O)O` returned an AUC(0-inf) of 0.438 µg·h/mL.

Test system in a further series: not listed separately
Kind of series: AUC (0 to infinity) in Sprague-Dawley rat at 10 mg/kg, po. It is filed as ADME, organism-based. Also noted: time infinity, dose 10 mg/kg, route oral. As to conditions: plasma. The procedure, abridged:
as §1
For the compound `Cc1nn(-c2ncccc2CO)cc1CN1CCC2(CC1)OCC(F)(F)c1cc(Cl)sc12.O=C(O)C(O)C(O)C(=O)O`, the AUC(0-inf) is 4.1 µg·h/mL.

For `Cc1nn(-c2c(F)cccc2CO)cc1CN1CCC2(CC1)OCC(F)(F)c1cc(Cl)sc12.O=C(O)C(O)C(O)C(=O)O`, the AUC(0-inf) was 1.28 µg·h/mL.
